The record followed here is ChEMBL document CHEMBL5329173, “Proline pre-conditioning of Jurkat cells improves recovery after cryopreservation” (RSC Med Chem, 2023).

Data set [1] is described as follows: Cytotoxicity against human Jurkat E6.1 cells assessed as cell growth inhibition at 200 mM incubated for 24 hrs by trypan blue exclusion method relative to control. In kind it is toxicity, cell-based. To be noted: read-out: Activity. In short, it runs like this:
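Amino acid additives dissolved in complete Advanced RPMI 1640 (base medium contains 0.17 mM L-proline, 0.10 mM L-alanine) and sterile filtered. Jurkat cells seeded at 1 × 10^6 mL−1 and held 24 h at 37 °C, 5% CO2 without freezing. Counts taken every 4 h, with live/dead scored by trypan blue exclusion on an automated counter. Growth and viability were compared with additive-free medium; mean ± SD of independent experiments.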

Data set [2] concerns Jurkat E6.1. Nature of the data set: Effect of compound on cryopreserved human Jurkat E6.1 cells recovery assessed as increase in post-thaw cell recovery at 0.5 millions/ml cell density at 200 mM preincubated for 24 hrs followed by media replacement and cryopreserved at -1 degreeC/min to -80 degreeC/min and measured after 24 hrs post-thaw by trypan blue exclusion method. In kind it is functional. The method, boiled down:
(§1)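 Cells were pre-incubated 24 h in medium with amino acid at the stated density, then the medium was replaced with fresh additive-free medium. Cells were adjusted to 1 × 10^6 cells per mL and held 10 min at room temperature in medium with 5% DMSO. They were cooled at −1 °C min−1 to −80 °C and stored ≥24 h. Thawing was 5 min in a 37 °C water bath, followed by culture at 37 °C, 5% CO2. Recovery relative to pre-freeze count was determined by trypan blue exclusion.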

In data set [3] the test system is Jurkat E6.1. The data set can be described thus: Cytotoxicity against human Jurkat E6.1 cells assessed as decrease in metabolic activity at 200 mM incubated for 24 hrs by resazurin assay. To be noted: jurkat e6.1, 24 h, 200000 µM. In kind it is toxicity, cell-based. The method, boiled down:
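Cells were incubated 24 h at 37 °C in medium containing 200 mM additive, then readjusted to 1 × 10^6 cells per mL. They were resuspended in resazurin solution made in additive-free complete medium and incubated 3 or 4 h at 37 °C. Fluorescence was read at 590/35 nm emission and expressed as % of untreated control. Mean ± SD, at least three independent experiments.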

Data set [4] deals with Jurkat E6.1. Nature of the data set: Effect of compound on cryopreserved human Jurkat E6.1 cells recovery assessed as increase in post-thaw cell recovery at 200 mM preincubated for 24 hrs followed by media replacement and cryopreserved at -1 degreeC/min to -80 degreeC/min and measured after 24 hrs post-thaw by trypan blue exclusion method (Rvb=63 %). In kind it is functional. In short, it runs like this: as §1

Data set [5] has as its system Jurkat E6.1. The data set can be described thus: Effect of compound on cryopreserved human Jurkat E6.1 cells recovery assessed as increase in post-thaw cell recovery at 0.8 millions/ml cell density at 200 mM preincubated for 24 hrs followed by media replacement and cryopreserved at -1 degreeC/min to […] and measured after 24 hrs post-thaw by trypan blue exclusion method. In kind it is functional, cell-based. In short, it runs like this: as §1

Data set [6] is described as follows: Cytotoxicity against human Jurkat E6.1 cells assessed as cell growth inhibition at 100 mM incubated for 24 hrs by trypan blue exclusion method relative to control.

Activity calls are given as the source filed them. No cut-off for these calls is given here.

Turning to `C[C@H](N)C(=O)O` [ALANINE], the inhibition at 24 h, 200000 µM in data set [1] was 72%. Besides, the Activity was 83% in the data set with Jurkat E6.1 [2], “Non-Toxic” in the data set with Jurkat E6.1 [3] and 49% with Jurkat E6.1 [4]. For the same compound, the outcome in the data set on Jurkat E6.1 [5] was Active.
Turning to `O=C(O)[C@H]1CCCN1` [D-PROLINE], the inhibition at 24 h, 200000 µM in data set [1] was 107%. The Activity entry in the data set on Jurkat E6.1 [3] is recorded as “Toxic”; in the data set on Jurkat E6.1 [4] it was 52%.
Take `O=C(O)[C@@H]1CCCN1` [PROLINE]: the inhibition at 24 h, 100000 µM in data set [6] was 34%. Besides, the inhibition at 24 h, 200000 µM in data set [1] was 46%. Moreover, the values for the Activity in the data set on Jurkat E6.1 [2], in the data set with Jurkat E6.1 [3] and in the data set with Jurkat E6.1 [4] were 77%, “Non-Toxic” and 70%, respectively. Further, in the data set on Jurkat E6.1 [5], the result was Active.
